# From PubChem
# Sampled rows, rich in hits. Any-hit rate of the full collection: about 9.6%.
# HCT116 PTEN-null – PTEN-deleted cell growth suppression; viability, % at 10 µM; 140,000 tested, 1.2% active; HCT116 PTEN-null viability, CellTiter-Glo, 60 h; stronger effect = lower value;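 active = viability at or below a set limit, 4 SD under the median of all tested compounds, cut at about 3.7% in these data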;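 also: PTEN knockout HCT116 line with beta catenin targeted HCT116 as companion control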
# Lmaj promast – Leishmania major promastigote growth inhibition; Leishmania major promastigotes, resazurin fluorescence viability; inhibition, % at 10 µM; 200,000 tested, 9% active; AID 1063; in the data active = inhibition above about 50%;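 also: promastigotes grown with compound for 44 hours at 28 °C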
# PMI act hi M6P – PMI (human) activation, high substrate; P34949; coupled PMI enzyme assay, resazurin fluorescence, 20 min; stronger effect = higher value; 1 = untreated enzyme, 0 = substrate-free blank; activation factor at 20 µM; 190,000 tested, 0.34% active; AID 1216;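 active = activation factor of 2 or more at 20 µM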
# Target sequence (P34949 whole entry, looked up): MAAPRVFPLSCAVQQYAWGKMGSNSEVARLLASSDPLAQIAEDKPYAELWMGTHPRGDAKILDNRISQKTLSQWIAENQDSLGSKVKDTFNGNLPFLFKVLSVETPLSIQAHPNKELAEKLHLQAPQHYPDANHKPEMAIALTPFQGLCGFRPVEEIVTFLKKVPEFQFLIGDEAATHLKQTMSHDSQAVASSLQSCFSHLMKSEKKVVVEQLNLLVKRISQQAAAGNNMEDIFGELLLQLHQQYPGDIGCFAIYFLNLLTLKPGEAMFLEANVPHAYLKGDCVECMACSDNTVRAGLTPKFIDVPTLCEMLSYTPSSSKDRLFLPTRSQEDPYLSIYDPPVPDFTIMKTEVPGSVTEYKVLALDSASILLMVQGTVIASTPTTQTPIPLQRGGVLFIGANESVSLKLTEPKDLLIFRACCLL
#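 Test system: human phosphomannose isomerase with PGI, G6PDH, diaphorase coupling enzymes / Doses: 20 µM compound, 1% DMSO / Times: enzyme reaction with compound 20 min at room temperature / Measured by: Diaphorase-driven resazurin-to-resorufin fluorescence, excitation 544, emission 590 nm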
# PMI act – increases human mannose-6-phosphate isomerase activity. purified human PMI, coupled resazurin fluorescence, 20 min; stronger effect = higher value; 1 = vehicle control, 0 substrate-free wells. activation factor at 20 µM. 190,000 tested, 0.005% active. AID 1214;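 active = activation factor of 2 or more at 20 µM, relative to plate controls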
# HCT116 bCat-KO – beta-catenin-lacking colon tumor cell growth suppression; HCT116 beta-catenin knockout viability, CellTiter-Glo, 60 h; stronger effect = lower value; AID 818; 140,000 tested, 1.5% active; viability, % at 10 µM;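 active = viability at or under a set limit, the compound median less 4 SD, cut at about 6% in these data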;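 also: 0% = Hyamine 1622 control at 20 µM and 100% = untreated cell control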
# * marks the source's active call; other numbers are inactive results; x = no result shown.
SMILES,HCT116 PTEN-null,Lmaj promast,PMI act hi M6P,PMI act,HCT116 bCat-KO
CCC1CCCCN1C(=O)c1sc2ncnc(N(CC)CC)c2c1C (stereo unspecified),x,6,1,1,x
CCC(C)NS(=O)(=O)c1ccc(S(=O)(=O)N(CC(=O)Nc2ccccc2)CC2CCCO2)cc1 (stereo unspecified),80,60*,1,1,85
COc1ccc(/C=C/C(=O)NC(=S)NNC(=O)c2cccnc2)cc1,68,93*,1.2,1,56
CCOCCOC(=O)COc1ccc2c(-c3ccccc3)cc(=O)oc2c1,102,-7,1,0.9,97
O=C(c1cccc(OC2CCN(C3CCCC3)CC2)c1)N1CCCCCCC1,x,89*,0.9,0.9,x
Cc1csc(Sc2ccc(S(=O)(=O)N3CCCC3)cn2)n1,x,-14,1,0.9,x
O=C(c1ccccc1)C(C(=O)N1CCc2ccccc2C1)n1ccccc1=O (stereo unspecified),90,73*,1,0.9,86
Cc1ccc(C)c(S(=O)(=O)N(C(=O)c2ccncc2)c2ccc(OC(=O)c3ccncc3)cc2)c1,x,5,0.9,0.9,x
O=C(NCC(c1cccnc1)N1CCN(c2ccc(F)cc2)CC1)c1ccccc1 (stereo unspecified),80,89*,1,0.9,105
CCCC(C)C(=O)Nc1ccc(F)c(Cl)c1 (stereo unspecified),x,23,0.9,0.9,x
Cn1c(Sc2ccc(Br)cc2)c(C=O)c2ccccc21,42,57*,0.9,0.9,51
CC(=O)Nc1ccc(Oc2cc(NC(C)=O)cc([N+](=O)[O-])c2)cc1,x,27,1,1,x
O=C1CC(c2ccccc2F)c2cc3c(cc2N1)CCC3 (stereo unspecified),14,97*,1,0.9,15
O=C(NCc1cccc(F)c1)c1ccc(N2C(=O)Cn3c(cc4sccc43)C2=O)cc1,101,61*,0.9,0.8,89
CC1(C)Cc2c(oc3ncn4ncnc4c23)CO1,107,1,1,1,110
CCCCn1c2c(c(=O)n(C)c1=O)C(c1ccc(OC)cc1)N1CCCCCC1=N2 (stereo unspecified),87,-1,0.8,0.8,88
CCCOc1ccccc1NC(=O)Nc1ccccc1Cl,x,-4,1.1,1.1,x
CCOc1ccc(Cc2nc(C)c(CC(=O)N3CCOCC3)c(=O)[nH]2)cc1,93,-3,1,1,78
O=C(NCCc1c[nH]c2ccccc12)C(=O)NCC1OCCN1S(=O)(=O)c1ccc(Cl)cc1 (stereo unspecified),60,54*,1,0.9,60
Cc1cccc(OC2CCN(Cc3nc(CC4CC4)no3)CC2)c1,x,-2,1,1,x
COc1ccccc1N1CCN(S(=O)(=O)c2ccc3nc(-c4ccccc4)[nH]c3c2)CC1,70,57*,1,1,62
COc1cccc(-c2cc(C(F)(F)F)c3c(N)c(C#N)sc3n2)c1,83,-1,1,1.1,93
O=C(NCc1ccco1)c1ccc(Cl)c(S(=O)(=O)Nc2ccccc2)c1,x,9,1,0.9,x
COc1ccc(CNC(=O)c2ccc(N3CCOCC3)c([N+](=O)[O-])c2)cc1,x,0,1,1,x
CN1C(=O)NC(NC(=O)c2cccs2)(C(F)(F)F)C1=O (stereo unspecified),107,-6,0.9,0.8,102
SMILES,HCT116 PTEN-null,Lmaj promast,PMI act hi M6P,PMI act,HCT116 bCat-KO
Cc1cc(C(=O)CN2C(=O)C(=O)N(C3CCCC3)C2=O)c(C)n1-c1ccc(F)cc1,x,-2,0.9,0.9,x
CC(C)CC1c2[nH]c3ccccc3c2CCN1C(=O)CCC(=O)N(C)C (stereo unspecified),x,1,0.8,1,x
COc1ccc(/C(=N\Nc2ccccc2C(=O)O)c2ccccc2)cc1,x,-10,2.2*,1.6,x
CC(C)CC(C(=O)NC1CCCCC1)N(Cc1cccs1)C(=O)c1snc(C(N)=O)c1N (stereo unspecified),x,16,0.9,0,x
O=C(c1ccccc1)N1CCN(C(=S)NCc2ccc3c(c2)OCO3)CC1,97,-8,1.1,1,90
O=C(/C=C/c1ccc(Br)cc1)c1ccc(NC2=NCCCS2)cc1,2.4*,100*,1,1,3.2*
Cc1ccc2c(c1)N(CCC(=O)NCc1cccs1)C(=O)C(C)O2 (stereo unspecified),94,1,1,1,102
CCCCC(=O)C1CCN(Cc2ccccc2)CC1,93,67*,0.9,1,105
Cc1cc(=O)[nH]c(N=N/C(=N/Nc2ccc(O)cc2)c2ccccc2)n1,60,94*,2.3*,1.9,40
Cc1ccccc1-n1cnc2cc(NCc3cccs3)ccc21,50,20,0.9,0.8,46
COC(=O)c1cn(NC(=O)c2cnccn2)c(=O)c2ccccc12,15,-8,0.8,0.8,17
Cn1c2c(c(=O)n(C)c1=O)C(c1ccccc1OC(F)F)C1=C(CCCC1=O)N2 (stereo unspecified),51,1,x,x,91
CC1CCN(C(=O)CSc2ccc(-c3ccc(F)cc3)nn2)CC1,103,20,0.9,0.9,108
CC1(C)SC(=S)N(Cc2ccc3c(c2)OCO3)C1N(O)C(=O)NC1CCCCC1 (stereo unspecified),84,82*,0.9,0.9,85
CCOC(=O)C1CCCN(c2c(C(=O)c3ccccc3)cnc3ccccc23)C1 (stereo unspecified),x,51*,1,1,x
CCOC(=O)C(=O)NNc1cccc(C)c1C,105,-7,2.2*,1.6,101
COc1cccc(Oc2cn[nH]c2-c2ccc(O)cc2O)c1,93,75*,0.9,0.9,94
C/C(CC1CC2=C(CC1(C)C)C(C)(C)CCC2)=N\NC(N)=S (stereo unspecified),28,101*,0.9,0.8,9
CCCCCCCC(=O)Nc1ccc(C(=O)N/N=C/c2cccc([N+](=O)[O-])c2)cc1,1.7*,-3,1.1,1.1,1.5*
Clc1ccc(-c2nc(NCCN3CCOCC3)c3ccccc3n2)cc1,44,62*,1,1,57
CC(=O)/C(=C/c1ccc(N(C)C)cc1)C(=O)c1ccccc1,91,-3,1,1,95
COc1cccc(Nc2nc(-c3cccs3)nc3ccccc23)c1,59,99*,0.8,0.8,59
O=C(N/N=C/c1c(O)ccc2ccccc12)c1cccc(C(F)(F)F)c1,9,97*,0.9,1,10
O=C1COc2ccc(C(=O)/C=C/c3ccccc3)cc2N1,8,84*,0.9,0.9,10
OCCNCCCCOc1ccc(F)cc1,86,63*,1.1,1.1,88
Cc1sc(NC(=O)c2sc3nc4c(C)cccc4cc3c2N)c(C#N)c1C,9,56*,1.2,1.2,3.6*
CCOC(=O)C(=O)Nc1ccccc1C(N)=O,102,-1,1,1,101
O=C1c2cccc3c(N4CCCCC4)ccc(c23)C(=O)N1c1ccc(Cl)cn1,x,3,x,x,x
